Measured values as given in ChEMBL document CHEMBL1250473, “Synthesis and primary cytotoxicity evaluation of new 5-benzylidene-2,4-thiazolidinedione derivatives” (2010).

Tests used:
Assay type in all cases: functional
K562 = test: Cytotoxicity against human K562 cells after 48 hrs by SRB; details: K562, 48 h; for TGI: read-out: pTGI
Procedure, shortened: (§1)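 Cells kept in RPMI 1640 with 10% FBS and 2 mM L-glutamine, plated at 5000 cells/well and incubated 24 h at 37 °C, 5% CO2. A time-zero plate was TCA-fixed at dosing. DMSO stocks were diluted in medium into four 10-fold concentrations, 10^-4 to 10^-7 M. Exposure lasted 48 h continuously, then cells were fixed in cold TCA, stained with 0.4% SRB and eluted with 10 mM Tris. A540 was read. GI50 = [(Ti−Tz)/(C−Tz)]×100 = 50; TGI from Ti = Tz.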

MCF7 = test: Cytotoxicity against human MCF7 cells after 48 hrs by SRB; details: MCF7, 48 h; for TGI: read-out: pTGI; procedure, shortened: as §1
HepG2 = test: Cytotoxicity against human HepG2 cells after 48 hrs by SRB; details: HepG2, 48 h; for TGI: read-out: pTGI; procedure, shortened: as §1
PC-3 = test: Cytotoxicity against human PC3 cells after 48 hrs by SRB; details: PC-3, 48 h; for TGI: read-out: pTGI; procedure, shortened: as §1
[1] = Cytotoxicity against human Gurav cells after 48 hrs by SRB; details: for TGI: read-out: pTGI; procedure, shortened: as §1
KB = test: Cytotoxicity against human KB cells after 48 hrs by SRB; details: for TGI: read-out: pTGI; procedure, shortened: as §1
HOP-62 = test: Cytotoxicity against human HOP62 cells after 48 hrs by SRB; details: HOP-62, 48 h; for TGI: read-out: pTGI; procedure, shortened: as §1

| SMILES | GI50 (K562) | TGI (K562) | GI50 (MCF7) | TGI (MCF7) | GI50 (HepG2) | TGI (HepG2) | GI50 (PC-3) | TGI (PC-3) | GI50 ([1]; Homo sapiens, Gurav, 48 h) | TGI ([1]; Homo sapiens, Gurav, 48 h) | GI50 (KB) | TGI (KB) | GI50 (HOP-62) | TGI (HOP-62) | GI50 [1] |
| --- | --- | --- | --- | --- | --- | --- | --- | --- | --- | --- | --- | --- | --- | --- | --- |
| O=C1NC(=O)/C(=C/c2ccc(OCC(=O)N3c4ccccc4Sc4ccccc43)cc2)S1 | > 100 µM | > 100 µM | 29.5 µM | > 100 µM | > 100 µM | > 100 µM | 29.5 µM | > 100 µM | > 100 µM | > 100 µM | > 100 µM | > 100 µM |  |  |  |
| Cc1c(NC(=O)COc2ccc(/C=C3\SC(=O)NC3=O)cc2)c(=O)n(-c2ccccc2)n1C | > 100 µM | > 100 µM | > 100 µM | > 100 µM | > 100 µM | > 100 µM | > 100 µM | > 100 µM | > 100 µM | > 100 µM | > 100 µM | > 100 µM | 0.186 µM | > 100 µM |  |
| Cc1cnc(NC(=O)COc2ccc(/C=C3\SC(=O)NC3=O)cc2)s1 | 2.24 µM | > 100 µM | > 100 µM | > 100 µM | > 100 µM | > 100 µM |  |  |  |  | > 100 µM | > 100 µM | 30.9 µM | > 100 µM |  |
| CCCCC1=NC2(CCCC2)C(=O)N1C(=O)COc1ccc(/C=C2/SC(=O)NC2=O)cc1 | > 100 µM | > 100 µM | 28.2 µM | > 100 µM | > 100 µM | > 100 µM | > 100 µM | > 100 µM | > 100 µM | > 100 µM | > 100 µM | > 100 µM | 29.5 µM | > 100 µM |  |
| O=C(COc1ccc(/C=C2\SC(=O)NC2=O)cc1)Nc1cccc(C(F)(F)F)c1 | 0.191 µM | > 100 µM |  |  | > 100 µM | > 100 µM | 2.51 µM | > 100 µM |  |  | 2.24 µM | > 100 µM | > 100 µM | > 100 µM |  |
| O=C(COc1ccc(/C=C2\SC(=O)NC2=O)cc1)Nc1nc2ccccc2s1 | > 100 µM | > 100 µM | 25.1 µM | > 100 µM | > 100 µM | > 100 µM | 28.2 µM | > 100 µM | > 100 µM | > 100 µM | > 100 µM | > 100 µM |  |  |  |
| O=C(COc1ccc(/C=C2\SC(=O)NC2=O)cc1)Nc1ncc([N+](=O)[O-])s1 | > 100 µM | > 100 µM | > 100 µM | > 100 µM | > 100 µM | > 100 µM | > 100 µM | > 100 µM | > 100 µM | > 100 µM | > 100 µM | > 100 µM | > 100 µM | > 100 µM |  |
| O=C1NC(=O)/C(=C\c2ccc(OCC(=O)N3C(=O)c4ccccc4S3(=O)=O)cc2)S1 | 2.69 µM | > 100 µM | 37.2 µM | > 100 µM | > 100 µM | > 100 µM | > 100 µM | > 100 µM | 31.6 µM | > 100 µM | > 100 µM | > 100 µM | > 100 µM | > 100 µM |  |
| O=C(COc1ccc(/C=C2\SC(=O)NC2=O)cc1)Nc1ccccn1 | > 100 µM | > 100 µM | 29.5 µM | > 100 µM | > 100 µM | > 100 µM | 29.5 µM | > 100 µM | > 100 µM | > 100 µM | > 100 µM | > 100 µM | 2.29 µM | > 100 µM |  |
| Cc1cc(NC(=O)COc2ccc(/C=C3\SC(=O)NC3=O)cc2)no1 | 2.75 µM | > 100 µM | 39.8 µM | > 100 µM | > 100 µM | > 100 µM | > 100 µM | > 100 µM | 38.9 µM | > 100 µM | > 100 µM | > 100 µM | > 100 µM | > 100 µM |  |
| COc1cccc2c1C(=O)c1c(O)c3c(c(O)c1C2=O)C[C@@](O)(C(=O)CO)C[C@@H]3O[C@H]1C[C@H](N)[C@H](O)[C@H](C)O1 [DOXORUBICIN] | 2.57 µM | > 100 µM |  |  | < 0.1 µM |  |  |  | 0.158 µM |  | < 0.1 µM |  |  |  | 0.107 µM |
